These results are taken from ChEMBL document CHEMBL2375208, “Structural, kinetic, and pharmacodynamic mechanisms of D-amino acid oxidase inhibition by small molecules” (J Med Chem, 2013).

Activity calls are given as the source filed them. The rule behind the calls is not given here.

Usually Kd stands for a measure of binding affinity in units of concentration. One may read the IC50 as the concentration at which inhibition is half-maximal. Usually Ki stands for a measure of affinity in units of concentration, obtained from inhibition or displacement. One may read the EC50 as the midpoint of the concentration-response curve.

Data set [1] deals with T1, D-amino-acid oxidase (Homo sapiens, UniProt P14920).
In data set [2] the target is T1, D-amino-acid oxidase. As to the kind of experiment: Binding affinity to human recombinant DAAO by stopped flow spectrophotometric analysis in presence of FAD.
For data set [3], the target named is T1, D-amino-acid oxidase. As to the kind of experiment: Binding affinity to human recombinant DAAO at 492 nm spectral modification by spectrophotometric analysis in presence of FAD. The procedure, abridged: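 Purified human recombinant DAAO, E. coli-expressed and purified on a nickel column then size exclusion, was titrated in the oxidized (holoenzyme) state with rising inhibitor concentrations up to saturation, without substrate turnover. Ligand-induced changes in the FAD visible absorption spectrum were followed. Kd with SE came from nonlinear regression of saturation curves of absorbance change against inhibitor concentration.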

Data set [4] addresses T1, D-amino-acid oxidase. As to the kind of experiment: Competitive inhibition of human recombinant DAAO after 1 hr by coupled enzyme assay in presence of D-serine.
Data set [5] has as its target T1, D-amino-acid oxidase. As to the kind of experiment: Competitive inhibition of human recombinant DAAO by Michaelis-Menten plot analysis in presence of D-serine.
Data set [6] addresses T1, D-amino-acid oxidase. As to the kind of experiment: Binding affinity to human recombinant DAAO at 600 nm spectral modification by spectrophotometric analysis in presence of FAD. The procedure, abridged: (§1)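 Purified human recombinant DAAO holoenzyme (His-tagged construct expressed in E. coli, purified by nickel column and size exclusion) was titrated in its oxidized state with increasing inhibitor concentrations, without substrate turnover. Ligand-induced changes in the FAD visible absorption spectrum were read at the stated wavelength. Kd and SE came from nonlinear regression of absorbance-change saturation curves. Changes above 500 nm indicate a charge-transfer complex.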

Data set [7] concerns the target T1, D-amino-acid oxidase. As to the kind of experiment: Binding affinity to human recombinant DAAO at 440 nm spectral modification by spectrophotometric analysis in presence of FAD. The procedure, abridged: as §1
Data set [8] has as its target T1, D-amino-acid oxidase. As to the kind of experiment: Binding affinity to human recombinant DAAO at 443 nm spectral modification by spectrophotometric analysis in presence of FAD. The procedure, abridged:
as §1

The target in data set [9] is T1, D-amino-acid oxidase. As to the kind of experiment: Binding affinity to human recombinant DAAO at 496 nm spectral modification by spectrophotometric analysis in presence of FAD. In a few lines:
as §1

Data set [10] has as its target T2, D-amino-acid oxidase (Sus scrofa, UniProt P00371). As to the kind of experiment: Competitive inhibition of pig kidney DAAO in presence of D-alanine.
Data set [11] can be described thus: Drug uptake in C57BL/6 mouse cerebellum at 30 mg/kg, ip after 6 hrs by LC/MS/MS analysis. The arrangement: dose 30 mg/kg, route intraperitoneal. The conditions noted are these: read-out: Drug uptake. The class given is ADME, organism-based. In a few lines: (§2)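 Male C57BL/6 mice (20–30 g) were dosed ip in 50 mM phosphate buffer at 5 mL/kg, with controls given vehicle only. Regimens were 12 mg/kg once or repeated at 2, 4 and 6 h, 30 mg/kg, or 125 mg/kg. Mice were killed at set times. Cerebellar inhibitor and D-serine were measured in the same samples, D-serine by chiral LC/MS/MS. Initial rate was the slope over 0–2 h.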

Data set [12] concerns Mus musculus. As to the kind of experiment: Inhibition of DAAO in C57BL/6 mouse assessed as increase in rate of D-serine accumulation in cerebellum at 125 mg/kg, ip by LC/MS/MS analysis. The data set is classed as functional, organism-based. Details: dose 125 mg/kg. In a few lines: as §2
Data set [13] in a line: Drug uptake in C57BL/6 mouse cerebellum at 125 mg/kg, ip after 3 hrs by LC/MS/MS analysis. Details: dose 125 mg/kg, route intraperitoneal. Conditions: read-out: Drug uptake. The class given is ADME, organism-based. The procedure, abridged: as §2
Data set [14] deals with T1, D-amino-acid oxidase. As to the kind of experiment: Binding affinity to human recombinant DAAO at 498 nm spectral modification by spectrophotometric analysis in presence of FAD. In a few lines:
(§3)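 Oxidized holoenzyme of purified human recombinant DAAO, titrated with increasing inhibitor in the absence of substrate. Ligand-induced changes in the FAD visible absorption spectrum were read at fixed wavelengths. Kd and SE came from nonlinear regression of saturation of the absorbance change.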

Data set [15] has as its target T1, D-amino-acid oxidase. As to the kind of experiment: Binding affinity to human recombinant DAAO at 395 nm spectral modification by spectrophotometric analysis in presence of FAD. The procedure, abridged: as §3
The target in data set [16] is T1, D-amino-acid oxidase. As to the kind of experiment: Binding affinity to human recombinant DAAO at 444 nm spectral modification by spectrophotometric analysis in presence of FAD. In a few lines: as §3
Data set [17] deals with Rattus norvegicus. As to the kind of experiment: Inhibition of DAAO in ip dosed Sprague-Dawley rat assessed as cerebellum concentration of compound required for 50% accumulation of D-serine after 6 hrs by LC/MS/MS analysis. The data set is classed as functional, organism-based. In a few lines:
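Rats received different ip doses. Cerebellum D-serine and inhibitor concentrations were measured 6 h later. EC50 was the inhibitor concentration at half-maximal D-serine increase, from a sigmoidal dose–response fit.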

Data set [18] addresses T1, D-amino-acid oxidase. As to the kind of experiment: Binding affinity to human recombinant DAAO at 362 nm spectral modification by spectrophotometric analysis in presence of FAD. The procedure, abridged:
as §3

Data set [19] addresses T1, D-amino-acid oxidase. As to the kind of experiment: Binding affinity to human recombinant DAAO at 490 nm spectral modification by spectrophotometric analysis in presence of FAD.
Data set [20] deals with T1, D-amino-acid oxidase. As to the kind of experiment: Inhibition of DAAO (unknown origin).
Data set [21] has as its system Rattus norvegicus. As to the kind of experiment: Metabolic stability in Sprague-Dawley rat at 3 to 10 mg/kg, po/10 mg/kg, ip by LC/MS/MS analysis. The class given is ADME, organism-based. Details: dose 3-10 mg/kg, route intraperitoneal. Conditions: in vivo.
Data set [22] in a line: Drug uptake in C57BL/6 mouse cerebellum at 12 mg/kg, ip administered every 2 hrs by LC/MS/MS analysis. The class given is ADME, organism-based. The arrangement: dose 12 mg/kg, route intraperitoneal. Conditions: read-out: Drug uptake. In a few lines:
as §2

The species named for data set [23] is Mus musculus. The conditions noted are these: C57BL/6, Cerebellum, 12 mg/kg.
Data set [24] concerns the target T1, D-amino-acid oxidase. As to the kind of experiment: Binding affinity to human recombinant DAAO at 520 nm spectral modification by spectrophotometric analysis in presence of FAD.
Data set [25] in a line: Drug uptake in C57BL/6 mouse cerebellum at 12 mg/kg, ip after 2 hrs by LC/MS/MS analysis. The conditions noted are these: read-out: Drug uptake. The arrangement: dose 12 mg/kg, route intraperitoneal. The class given is ADME, organism-based. The procedure, abridged:
as §2

Data set [26] deals with T2, D-amino-acid oxidase. As to the kind of experiment: Binding affinity to pig kidney DAAO using D-alanine as substrate.

T1 sequence (P14920 whole entry): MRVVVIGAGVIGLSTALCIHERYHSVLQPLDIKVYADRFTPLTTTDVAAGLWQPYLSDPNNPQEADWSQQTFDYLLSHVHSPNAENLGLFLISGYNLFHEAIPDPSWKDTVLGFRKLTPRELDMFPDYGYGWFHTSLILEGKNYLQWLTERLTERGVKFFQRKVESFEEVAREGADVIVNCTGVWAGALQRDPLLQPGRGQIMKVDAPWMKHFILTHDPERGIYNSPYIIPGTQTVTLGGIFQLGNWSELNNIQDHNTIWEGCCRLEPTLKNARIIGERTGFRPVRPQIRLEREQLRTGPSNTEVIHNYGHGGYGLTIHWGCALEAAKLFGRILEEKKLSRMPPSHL
T2 sequence (P00371 whole entry): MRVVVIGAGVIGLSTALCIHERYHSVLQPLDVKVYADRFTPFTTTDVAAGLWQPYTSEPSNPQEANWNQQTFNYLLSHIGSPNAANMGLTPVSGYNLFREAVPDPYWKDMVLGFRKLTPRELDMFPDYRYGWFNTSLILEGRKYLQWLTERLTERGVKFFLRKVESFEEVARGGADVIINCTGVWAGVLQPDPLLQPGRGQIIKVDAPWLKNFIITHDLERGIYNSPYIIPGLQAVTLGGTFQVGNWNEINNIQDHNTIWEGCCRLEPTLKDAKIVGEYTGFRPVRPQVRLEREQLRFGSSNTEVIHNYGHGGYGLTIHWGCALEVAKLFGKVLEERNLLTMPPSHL

In the case of `O=C(O)c1ccccc1` [BENZOIC ACID], the Kd at D-amino-acid oxidase [1] was found to be 9000 nM; on D-amino-acid oxidase [2], 2300 nM; on D-amino-acid oxidase [3] it was 2200 nM. Further, the IC50 at D-amino-acid oxidase [4] was 2090 nM. Further, the Ki at D-amino-acid oxidase [5] stood at 2000 nM.
Turning to `O=C(O)c1cc2occ(CCc3ccccc3)c2[nH]1`, the Kd on D-amino-acid oxidase [6] worked out at 3200 nM; on D-amino-acid oxidase [2] it was 6000 nM; on D-amino-acid oxidase [3], 3700 nM; on D-amino-acid oxidase [7], 4800 nM. Besides, the IC50 at D-amino-acid oxidase [4] is 219 nM. Besides, the inhibitory constant (Ki) at D-amino-acid oxidase [5] came to 190 nM.
As for `O=c1oc2ccccc2cc1O` [3-HYDROXYCOUMARIN], the figures for the Kd on D-amino-acid oxidase [8], on D-amino-acid oxidase [2] and at D-amino-acid oxidase [9] were 4000 nM, 6300 nM and 5600 nM, respectively. For the same compound, the IC50 on D-amino-acid oxidase [4] is 34.7 nM. In addition, the Ki at D-amino-acid oxidase [5] came out at 13 nM.
Take `O=C(O)c1cc2ccccc2[nH]1` [INDOLE-2-CARBOXYLIC ACID]: the Ki at D-amino-acid oxidase [10] came out at 3400 nM.
Consider `O=C(O)c1cc(CCc2ccc(Cl)cc2)c[nH]1`, for which, in data set [11], the concentration at 6 h is greater than 1000 nM.
For `Oc1noc2cc(Cl)c(Cl)cc12`, the inhibition result in the data set with Mus musculus [12] was “Active”. Also, in [13], the concentration at 3 h was less than 1000 nM. Further, the Kd was determined as 4200 nM at D-amino-acid oxidase [14]; 4000 nM at D-amino-acid oxidase [15]; 1900 nM at D-amino-acid oxidase [2]; 4200 nM at D-amino-acid oxidase [16]; 3600 nM on D-amino-acid oxidase [18]. For the same compound, at D-amino-acid oxidase [4], the IC50 is 3.09 nM. Further, the Ki on D-amino-acid oxidase [5] came to 1.7 nM. In the data set on Rattus norvegicus [17], the EC50 was found to be 1500 nM.
For the compound `O=C(O)c1cc2sccc2[nH]1`, the results for the Kd at D-amino-acid oxidase [19], on D-amino-acid oxidase [2] and on D-amino-acid oxidase [24] were 130 nM, 7000 nM and 2500 nM, respectively. In addition, the IC50 against D-amino-acid oxidase [20] and on D-amino-acid oxidase [4] was 5.37 nM throughout. The Stability entry in the data set on Rattus norvegicus [21] is “Unstable”. In addition, the concentration at 2 h in [22] is greater than 1000 nM; in data set [25], less than 1000 nM. Also, the Ki at D-amino-acid oxidase [5] is 3.5 nM. Further, the inhibition entry in the data set filed under Mus musculus [23] was “Active”. For the same compound, the EC50 in the data set on Rattus norvegicus [17] came to 500 nM.
As to `O=C(O)c1ccc[nH]1`, the Kd on D-amino-acid oxidase [26] amounted to 26000 nM.
